Results on 25 compounds are retold here after ChEMBL document CHEMBL1125380, “Synthesis, cardiac electrophysiology, and beta-blocking activity of novel arylpiperazines with potential as class II/III antiarrhythmic agents” (J Med Chem, 1992).

Structures are written as SMILES. Activity calls are given as the source filed them. The rule behind the calls is not given here.

For experiment [1], the species on record is Canis familiaris. Briefly: Compound was evaluated for Mean arterial pressure in dog. It counts as functional, Canis lupus familiaris, Artery. The method, boiled down: (§1)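 Pentobarbital-anesthetized mongrel dogs (n = 4) received a 10 mg/kg iv dose over 5 min. Haemodynamic parameters were recorded 15 min after dosing, as change from pre-dose.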
For experiment [2], the species on record is Canis familiaris. The experiment in a line: Number of active animals / number of tested animals in programmed electrical stimulation model (PES). It counts as functional, Canis lupus familiaris. The method, boiled down:
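Conscious dogs studied by programmed electrical stimulation 3-8 days after occlusion/reperfusion infarction. Two control SVT/VF inductions were made first, with VF ended by DC countershock and SVT by burst pacing. Reinduction was tried after iv compound; an animal counted as protected if SVT/VF could not be induced.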

For experiment [3], the species on record is Canis familiaris. Briefly: Peak range of change in left ventricular pressure in dog. The class given is functional, Canis lupus familiaris, Heart left ventricle. In short, it runs like this:
as §1

The species named for experiment [4] is Canis familiaris. The experiment in a line: Concentration necessary to prolong APD at 95% repolarization by 20% from control. It counts as functional, Canis lupus familiaris. In short, it runs like this: (§2)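 Concentration giving a 20% prolongation of action potential duration at 95% repolarization versus control, with Vmax monitored as a class I index. Values are the log mean of n experiments with range; concentrations went up to 30 µM.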

For experiment [5], the species on record is Canis familiaris. Briefly: Compound was evaluated for Total peripheral resistance in dog. The class given is functional, Canis lupus familiaris. In short, it runs like this:
as §1

For experiment [6], the target named is Beta-2 adrenergic receptor (Canis lupus familiaris, UniProt P54833). It counts as cell membranes.
Beta-2 adrenergic receptor, sequence (P54833 whole entry, the tested form may be a part): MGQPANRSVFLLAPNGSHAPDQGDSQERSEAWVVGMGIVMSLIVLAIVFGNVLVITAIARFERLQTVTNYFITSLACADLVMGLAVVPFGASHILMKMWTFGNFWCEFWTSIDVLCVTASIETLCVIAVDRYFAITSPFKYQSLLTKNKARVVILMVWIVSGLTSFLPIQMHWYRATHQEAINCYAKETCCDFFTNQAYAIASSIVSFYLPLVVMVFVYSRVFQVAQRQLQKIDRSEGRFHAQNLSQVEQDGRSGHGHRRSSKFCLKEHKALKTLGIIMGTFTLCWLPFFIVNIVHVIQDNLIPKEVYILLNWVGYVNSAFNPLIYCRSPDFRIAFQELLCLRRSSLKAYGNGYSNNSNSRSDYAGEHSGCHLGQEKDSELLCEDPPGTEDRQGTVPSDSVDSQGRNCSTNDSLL
Experiment [7] concerns Canis familiaris. Briefly: number of effected animals / number of tested animals at 3 mg/kg in a halothane / epinephrine model. It counts as functional, Canis lupus familiaris. The method, boiled down: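 Halothane-anesthetized dogs received compound as a 10-min iv infusion at 3 mg/kg. Thirty minutes later, epinephrine was infused at 1.5 µg/kg per min for 15 min. Protection meant no SVT/VF during the whole epinephrine infusion; reported as protected/tested.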

Experiment [8] is filed under the species Canis familiaris. Briefly: Compound was evaluated for Cardiac output in dog. The class given is functional, Canis lupus familiaris. In short, it runs like this: as §1
Experiment [9] is filed under the species Canis familiaris. The experiment in a line: Compound was evaluated for change in Heart rate in dog. The class given is functional, Canis lupus familiaris. The method, boiled down:
as §1

For experiment [10], the species on record is Canis familiaris. Briefly: Concentration necessary to prolong APD at 95% repolarization by 20% from control; Not Reached at 30 uM. The settings on record: Canis lupus familiaris. It counts as functional. In short, it runs like this:
as §2

The IC50 is the point on the concentration scale where inhibition reaches its midpoint. As to `CS(=O)(=O)Nc1ccc(C(=O)NCC2CN(c3ccccc3)CCN2)cc1` (configuration not stated), the MAP in the experiment filed under Canis familiaris [1] was 5. In addition, the No. active in the experiment filed under Canis familiaris [2] is on record as 6. This compound also had an LV in the experiment filed under Canis familiaris [3] of 3. In addition, the “C20 APD95” value in the experiment filed under Canis familiaris [4] was determined as 0.8 µM. In the experiment filed under Canis familiaris [5], this compound gave a TPR of 22. The same compound gave an IC50 in experiment [6] of 3.4 µM. This compound showed a No. effective in the experiment with Canis familiaris [7] of 5. The compound further returned a Cardiac output in the experiment filed under Canis familiaris [8] of -14. In the experiment listed under Canis familiaris [9], this compound came in with an HR of 38.
For the compound `O=C(NCC1CN(c2ccccc2)CCN1)c1ccc(-n2ccnc2)cc1` (configuration not stated), in the experiment filed under Canis familiaris [4], the “C20 APD95” value stood at 0.9 µM. In [6], this compound gave an IC50 of 4.3 µM.
For `CS(=O)(=O)Nc1ccc(C(=O)NCC2CN(c3cccc(Cl)c3)CCN2)cc1` (configuration not stated), in that order: 0.8 µM and 3.8 µM.
For `CS(=O)(=O)Nc1ccc(NCC2CN(c3ccccc3)CCN2)cc1` (configuration not stated), in that order: 2 µM and 1 µM.
For `COc1ccccc1N1CCNC(CNC(=O)c2ccc(NS(C)(=O)=O)cc2)C1` (configuration not stated), in that order: 18 µM and 0.63 µM.
Regarding `COc1cccc(N2CCNCC2)c1`, the IC50 in [6] was found to be 29 µM.
As for `CS(=O)(=O)Nc1ccc(C(=O)NCC2CNCCN2c2ccccc2)cc1` (configuration not stated), the “C20 APD95” value in the experiment filed under Canis familiaris [4] came to 3.2 µM. Besides, in experiment [6], the midpoint of inhibition, the IC50, lay at 31 µM.
In [6], `O=C(NCC1CN(c2ccccc2)CCN1)c1ccccc1` (configuration not stated) yielded an IC50 of 6.2 µM. Also, the “C20 APD95” value in the experiment filed under Canis familiaris [10] was “inactive”.
In [6], `Cc1ccccc1N1CCNCC1` showed an IC50 of 29 µM.
The same measure, in the same setting: for `COc1ccc(N2CCNCC2)cc1` the value was over 100 µM.
Still for that read-out and setting: in the case of `Cc1ccc(N2CCNCC2)cc1` it was over 100 µM.
With `Clc1ccc(N2CCNCC2)cc1`, in experiment [6], 70 µM corresponded to half-maximal inhibition (IC50).
Still for that read-out and setting: in the case of `Clc1ccccc1N1CCNCC1` it was 16 µM.
Same read-out and setting: for `Clc1cccc(N2CCNCC2)c1` [CHLOROPHENYLPIPERAZINE] the value was 18 µM.
`CN(c1ccc(C(=O)NCC2CN(c3ccccc3)CCN2)cc1)S(C)(=O)=O` (configuration not stated): 4.3 µM corresponded to half-maximal inhibition in [6] (IC50). Besides, the “C20 APD95” value in the experiment filed under Canis familiaris [10] is “inactive”.
`COc1ccccc1N1CCNCC1` yielded an IC50 in experiment [6] of 34 µM.
As for `c1ccc(N2CCNCC2)cc1` [PHENYLPIPERAZINE], in experiment [6], the IC50 was over 100 µM.
Still for that read-out and setting: in the case of `CC(=O)c1ccc(N2CCNCC2)cc1` it was over 100 µM.
Take `CS(=O)(=O)Nc1ccc(NCC2CNCCN2c2ccccc2)cc1` (configuration not stated): the “C20 APD95” value in the experiment filed under Canis familiaris [4] was found to be 9.2 µM. Moreover, in [6], half-maximal inhibition (IC50) was put at 42 µM.
For `COc1cccc(N2CCNC(CNC(=O)c3ccc(NS(C)(=O)=O)cc3)C2)c1` (configuration not stated), in that order: 2.5 µM and 3.5 µM.
In turn, `Cc1cccc(N2CCNCC2)c1` displayed an IC50 in experiment [6] of 40 µM.
Turning to `CS(=O)(=O)Nc1ccc(NC(=O)C2CN(c3ccccc3)CCN2)cc1` (configuration not stated), in the experiment filed under Canis familiaris [4], the “C20 APD95” value was found to be 21 µM. The compound also showed an IC50 in [6] of over 100 µM.
As for `CS(=O)(=O)Nc1ccc(OCC2CN(c3ccccc3)CCN2)cc1` (configuration not stated), the “C20 APD95” value in the experiment listed under Canis familiaris [4] turned out to be 1 µM. This compound also yielded an IC50 in experiment [6] of 4.5 µM.
The matching figures for `CS(=O)(=O)Nc1ccc(CNCC2CN(c3ccccc3)CCN2)cc1` (configuration not stated): 0.4 µM and 4.6 µM.
In turn, `CC(C)NCC(O)c1ccc(NS(C)(=O)=O)cc1` (configuration not stated) [SOTALOL] came in with an MAP in the experiment listed under Canis familiaris [1] of -26. This compound returned a No. active in the experiment listed under Canis familiaris [2] of 7. The compound also registered an LV in the experiment listed under Canis familiaris [3] of -33. In addition, the “C20 APD95” value in the experiment listed under Canis familiaris [4] came out at 18 µM. Moreover, the TPR in the experiment listed under Canis familiaris [5] is on record as 41. Besides, the No. effective in the experiment on Canis familiaris [7] was found to be 6. In addition, the Cardiac output in the experiment listed under Canis familiaris [8] is recorded as -44. For the same compound, in the experiment filed under Canis familiaris [9], the HR is -39.
